Values without a mark were called inactive. Results filed as inconclusive are left out. Calls of active or inactive are those of the source.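 The calls were made as follows, unless noted: active = inhibition over a set limit, the all-compound mean plus 3 SD, in both replicate runs; inconclusive = over that limit in just one replicate run; inactive = at or under that limit in both runs.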
Key:
[1] = OD615 S. cerevisiae growth inhibition, permissive medium, pilot counter-assay, permissive growth control for S. cerevisiae lifespan shortening project (AID 705;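 active = growth inhibition above 25% in both replicates, a cutoff set 3 SD above the mean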); details: OD615, 24 h, at 10 µM, active compounds read high
Method in brief: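 System: engineered DeaD yeast; Medium: permissive raffinose/galactose medium; Compound dosing: 10 µM single dose, 0.25% DMSO; Incubation: 4 h cell pre-growth, 24 h exposure at 30 °C; Technique: OD at 615 nm; Evaluation: growth inhibition from lowered OD615 after 24 h.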

[2] = Restrictive medium S. cerevisiae growth inhibition, OD615, pilot screen of yeast lifespan reduction project, restrictive growth control (AID 706;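 active = growth inhibition above a set limit, 3 SD over mean compound inhibition, in both replicates, cut at about 43% in these data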;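 also: modified DeaD lifespan yeast strain shifted to restrictive glucose medium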); details: OD615, 48 h, at 10 µM, active compounds read high
Method in brief: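 Material: modified S. cerevisiae; buffer or medium: CSMM-D glucose medium; doses: one concentration, 10 µM final, 0.25% DMSO; incubation: 48 h compound exposure at 30 °C; detection: optical density at 615 nm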

[3] = viability gain of MRP-1-high H69AR cells under doxorubicin, pilot screen, MRP-1 activator project, CellTiter-Glo, duplicate (AID 807;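 active = viability increase at or above a cutoff of the median across tested compounds plus 3 SD, cut at about 8.5% in these data, passing the limit was not always enough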;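 also: compound pretreatment 18-22 h then 72 h combined with doxorubicin; 0% = doxorubicin alone and 100% = vehicle without doxorubicin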); details: H69AR viability with doxorubicin, CellTiter-Glo luminescence; at 10 µM; active compounds read high
[4] = growth suppression of beta-catenin knockout HCT116, pilot screen, human colon tumor cells (AID 823;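 active = cell viability at or below a set limit in both duplicate runs, the limit being the all-compound median minus 4 SD, cut at about 23% in these data, passing the limit was not always enough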;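 also: 0% = wells killed by 20 µM Hyamine and 100% = untreated DMSO cell wells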); details: CellTiter-Glo, 60 h, at 10 µM, active compounds read low
[5] = growth suppression of PTEN-deleted HCT116, pilot screen, cell-based, HCT116 clonal line, CellTiter-Glo (AID 824;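 active = viability at or below 27.92% in each of two runs, the all-compound median minus 4 SD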;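 also: 0% = 20 µM Hyamine control and 100% = vehicle cell control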); details: 60 h, at 10 µM, active compounds read low
[6] = inhibitors of the yeast RAM network, pilot screen, dse1pr::URA3 reporter, 5-FOA selection (AID 869);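 also: 0% = DMSO wells with no growth and 100% = 10 µM 1-NA-PP1 with full growth; RAM network block rescues cells from 5-FOA so hits raise OD615 growth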; details: S. cerevisiae dse1pr::URA3 5-FOA growth, OD615, 2 d; at 10 µM; active compounds read high; strain carries analog-sensitive mutant Cbk1 kinase
[7] = RAM signaling pathway blockade in yeast – S. cerevisiae, Pdr1DBD-CYC8 efflux-inhibited sensitized strain, primary screen (AID 1298;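 active = RAM network inhibition above 8.4% in each of two replicates, 3 SD over the compound average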;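 also: 0% = DMSO untreated cells without growth and 100% = 10 µM 1-NA-PP1 full growth; higher means more yeast growth rescued from 5-FOA killing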); details: S. cerevisiae cbk1-as DSE1-URA3 strain, 5-FOA growth OD615, 2 d; at 50 µM; active compounds read high

SMILES	growth inhibition [1] [%]	growth inhibition [2] [%]	viability increase [3] [%]	viability [4] [%]	viability [5]	inhibition [6] [%]	RAM network inhibition [7] [%]
COc1ccc(C2C(C(=O)Nc3ccccc3OC)=C(C)Nc3ncnn32)cc1 (stereo not drawn)	-18.5	6.38	-3.68	99.2	94.4%	1.78	-2.3
Nc1ccc(-c2nc3ccccc3[nH]2)cc1	-6.98	-10.1	-3.12	97.3	87.8%	2.31	4.57
CC(C)c1cc(N2CCN(C(=O)c3ccco3)CC2)n2c(nc3ccccc32)c1C#N	-3.91	0.12	-5.67	94.1	91.6%	2.04	3.57
CN(Cc1ccccc1)C(=O)CCC(=O)N(C)Cc1ccccc1	-1.99	4.61	-0.27	103	90.2%	0.97	-0.11
COc1ccc(C(C#N)Nc2ccccc2OC)cc1 (stereo not drawn)	-7.99	-12.7	-2.75	80.9	96%	0.35	2.51
CN(C)S(=O)(=O)c1ccc2c(c1)c(=O)c(C(=O)N1CCN(c3ccccn3)CC1)cn2C	-5.42	5.45	1.06	97.9	104%	0.415	4.54
CCOC(=O)c1ccc(NC(=O)NCCN2CCCCC2)cc1	-0.03	-4.93	-0.32	105	100%	1.49	3.62
COc1ccc(Br)cc1C1CC(=O)N2CN(Cc3ccccc3)CSC2=C1C#N (stereo not drawn)	4.47	12.8	-4.64	85	87.5%	2.63	4.51
COc1cc2c(c(O)c1OC)C(=O)C(OC)CCC2 (stereo not drawn)	0.06	-2.16	-0.47	97	93.7%	0.275	-0.62
Cc1cc(C)n2c(SCC(=O)Nc3ccccc3)nnc2n1	-7.49	-9.43	-2.57	102	91.4%	1.94	-0.67
CC(C)N(Cc1nc(-c2ccccc2)no1)S(=O)(=O)c1ccccc1	-10.8	-9.29	1.67	89.3	79.5%	0.555	4.95
Cc1onc(-c2ccccc2Cl)c1C(=O)NCc1ccc2c(c1)cc(C)n2C	-6.07	-12.7	-3.02	95.5	84.6%	1.93	5.14
O=C(CSCc1ccc(Cl)cc1)c1ccco1	-9.9	0.15	0.59	96.5	89.8%	0.695	2.59
CCOC(=O)CSC1=C(C#N)C(c2ccccc2OC)CC(=O)N1 (stereo not drawn)	-14	-1.51	-6.53	27.5	27.4% (active)	0.27	-0.77
Cc1ccc(-c2nc(NC(=O)CSc3nnc(C)s3)ns2)cc1	-5.46	2.65	-0.8	123	102%	0.34	2.66
CCn1c(SCC(=O)N2CCN(c3ccccc3)CC2)nc2c(c1=O)SC(C)C2 (stereo not drawn)	-13.4	-10.2	-2.66	88.5	78.4%	1.4	2.11
COC(=O)C1=C(C)Nc2nc(-c3ccccc3)nn2C1c1ccc(C)o1 (stereo not drawn)	-4.19	12.3	-4.23	78.3	76.1%	2.19	1.2
OC(CNCc1ccco1)COc1ccccc1 (stereo not drawn)	-12.7	-10.2	0.59	100	103%	1.44	2.54
CN(C)c1ccc(NC(=O)c2cccc(N3C(=O)CCC3=O)c2)cc1	5.53	4.7	1.36	106	100%	-0.005	4.75
O=C(c1ccc(CS(=O)(=O)c2ccccc2)o1)N1CCOCC1	-12.2	-15.5	-0.71	105	95.8%	1.19	3.8
O=C1CCCc2sccc2N1	-6.83	-3.71	-1.57	106	96.9%	0.26	2.15
N#Cc1cccc(NC(=O)CC2CCCCC2)c1	-1.48	11.6	-0.95	95	86.8%	0.645	2.76
Cn1cc(CC(=O)NCCCN2CCCC2=O)c2ccccc21	-3.36	-11.5	-1.83	99.3	87.3%	0.77	-0.89
CCOC(=O)C1CCCN(C(=O)c2cc3c(=O)n(C)c4ccccc4c3n2C)C1 (stereo not drawn)	-1.98	0.3	-3.5	94.2	92.7%	0.67	-0.46
